One experiment relates to MCF7. The experiment can be described thus: Cytotoxicity against human MCF7 cells after 48 hrs by MTT assay. In kind it is cell-based. Particulars: MCF7, 48 h. Summed up: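 MCF7 human breast adenocarcinoma cells seeded at 5 × 10³ cells/well and preincubated 24 h at 37 °C, 5% CO₂. Compounds were added at various concentrations for 48 h at 37 °C. MTT solution (5 mg/mL stock) was added for 2 h, and formazan was dissolved in 10% SDS–0.01 N HCl. OD was read at 550/700 nm in triplicate wells, and IC₅₀ was taken from % living cells vs control.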

Another experiment deals with Plasmodium falciparum. The experiment can be described thus: Antimalarial activity against chloroquine-sensitive Plasmodium falciparum 3D7 by giemsa stain.
Experiment [1] in a line: Selectivity index, ratio of IC50 for human MCF7 to IC50 for chloroquine-sensitive Plasmodium falciparum 3D7.
The test system of experiment [2] is Aorta. Briefly: Vasorelaxant activity in Wistar rat endothelium-intact thoracic aortic rings assessed as inhibition of phenylephrine-induced tissue contraction. In kind it is functional, tissue-based. Summed up:
(§1)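 Thoracic aorta rings, 3 mm, in Krebs–Henseleit solution (95% O₂/5% CO₂, 37 °C), equilibrated 60 min at 1.0 g resting tension. Rings were contracted with 3 × 10⁻⁷ M phenylephrine. Endothelium was accepted if 10⁻⁵ M acetylcholine gave 80% relaxation. At the contraction plateau, samples were added at 1 × 10⁻⁶–3 × 10⁻⁵ M. Tension was recorded isometrically; data are mean ± SEM with ANOVA/Bonferroni.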

For experiment [3], the system named is Aorta. The experiment can be described thus: Vasorelaxant activity in Wistar rat endothelium-removed thoracic aortic rings assessed as inhibition of phenylephrine-induced tissue contraction. In kind it is functional, tissue-based. Summed up:
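Isolated thoracic aorta rings, 3 mm, in oxygenated Krebs–Henseleit solution at 37 °C, equilibrated 60 min under 1.0 g tension. Rings were precontracted with 3 × 10⁻⁷ M phenylephrine, and at the plateau samples were added at 1 × 10⁻⁶–3 × 10⁻⁵ M. Relaxation was recorded by force transducer; data are mean ± SEM.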

Experiment [4] deals with Aorta. Briefly: Vasorelaxant activity in Wistar rat endothelium-intact thoracic aortic rings assessed as inhibition of phenylephrine-induced tissue contraction at 30 uM. In kind it is functional, tissue-based. Summed up: as §1
Experiment [5] can be described thus: Vasorelaxant activity in Wistar rat endothelium-intact thoracic aortic rings assessed as inhibition of phenylephrine-induced tissue contraction in presence of NO synthase-inhibitor L-NMMA. In kind it is functional. Particulars: Thoracic aorta.

Active and inactive are the calls of the source. The rule behind the calls is not given here.

For orientation: IC50 means the midpoint of a concentration-inhibition curve. A lower IC50 goes with greater potency in that assay.

For the compound `CCCCOc1cc2c3c(nc(C)cc3c1)C=C(C)O2` [CASSIARIN A BUTYL ETHER], the figures for the IC50 in the experiment with MCF7 and with Plasmodium falciparum were 76.7 µM and 3 µM, respectively. Moreover, the Ratio IC50 in experiment [1] is over 26.
For the compound `CC(=O)Oc1cc2c3c(nc(C)cc3c1)C=C(C)O2` [ACETYLCASSIARIN A], the values for the half-maximal inhibitory concentration (IC50) in the experiment with MCF7 and in the experiment with Plasmodium falciparum were over 100 µM and 1.2 µM, respectively. Moreover, the Ratio IC50 in experiment [1] is over 83.
As to `CC1=Cc2nc(C)cc3cc(O)cc(c23)O1` [CASSIARIN A], the figures for the IC50 in the experiment on MCF7 and in the experiment on Plasmodium falciparum were over 100 µM and 0.023 µM, respectively. Also, the Activity result in the experiment with Aorta [2] was “Dose-dependent effect”. Further, the Ratio IC50 in experiment [1] is over 4350. Further, the outcome in the experiment on Aorta [3] was inactive. Further, the outcome in the experiment with Aorta [4] was Active.
For `CNC(=N)NCCC[C@H](N)C(=O)O`, in experiment [5], the outcome was inactive.
Consider `COc1cc2c3c(nc(C)cc3c1)C=C(C)O2` [CASSIARIN A METHYL ETHER], for which the IC50 in the experiment with MCF7 came to 87.8 µM; with Plasmodium falciparum, 3.6 µM. The Activity entry in the experiment with Aorta [2] is “Dose-dependent effect”. Also, the Ratio IC50 in experiment [1] was over 24. Further, in the experiment on Aorta [3], the outcome was inactive. Also, the result in the experiment on Aorta [4] was Active.
On to `COC(=O)CCCn1c(C)cc2cc(=O)cc3oc(C)cc1c23` [CASSIARIN B], for which the values for the concentration for half-maximal inhibition (IC50) with MCF7 and in the experiment with Plasmodium falciparum were over 100 µM and 22 µM, respectively. Moreover, in experiment [1], the Ratio IC50 was over 4.5. Also, the result in the experiment on Aorta [4] was inactive.
Take `CCCC(=O)Oc1cc2c3c(nc(C)cc3c1)C=C(C)O2` [BUTYROYLCASSIARIN A]: the IC50 in the experiment with MCF7 was over 100 µM; in the experiment on Plasmodium falciparum, 4.1 µM. For the same compound, the Ratio IC50 in experiment [1] was over 24. For the same compound, the result with Aorta [4] was Active.
In the case of `CC1=Cc2nc(C)cc3cc(OCc4ccccc4)cc(c23)O1` [CASSIARIN A BENZYL ETHER], the figures for the concentration for half-maximal inhibition (IC50) with MCF7 and in the experiment with Plasmodium falciparum were 72.2 µM and 14.9 µM, respectively. Further, the Ratio IC50 in experiment [1] is 4.8.
As for `CC1=Cc2nc(C)cc3cccc(c23)O1` [7-DEHYDROXYCASSIARIN A], the 50% inhibitory concentration (IC50) with MCF7 was over 100 µM; in the experiment with Plasmodium falciparum it was 5.4 µM. The Ratio IC50 in experiment [1] was over 18.
For `CC1=Cc2nc(C)cc3cc(OS(=O)(=O)C(F)(F)F)cc(c23)O1`, the half-maximal inhibitory concentration (IC50) in the experiment on MCF7 was over 100 µM; in the experiment with Plasmodium falciparum it was 0.41 µM. Further, in experiment [1], the Ratio IC50 is over 244.
Turning to `CCN(CC)CCCC(C)Nc1ccnc2cc(Cl)ccc12` (configuration not stated) [CHLOROQUINE], the 50% inhibitory concentration (IC50) with MCF7 was determined as 36.1 µM.
As for `CCCCn1c(C)cc2cc(=O)cc3oc(C)cc1c23`, the half-inhibitory concentration (IC50) is over 100 µM in the experiment on MCF7 and 4.2 µM with Plasmodium falciparum. The Ratio IC50 in experiment [1] was over 23. Moreover, the result with Aorta [4] was inactive.
As to `CC1=Cc2nc(C)cc3cc(OC(=O)c4ccccc4)cc(c23)O1` [BENZOYLCASSIARIN A], the values for the IC50 in the experiment with MCF7 and in the experiment on Plasmodium falciparum were over 100 µM and 1.2 µM, respectively. In addition, in experiment [1], the Ratio IC50 was over 83.
For `Cc1cc2c3c(cc(C)n2C)cc(=O)cc3o1`, the figures for the IC50 in the experiment on MCF7 and with Plasmodium falciparum were over 100 µM and 23.3 µM, respectively. In addition, the Ratio IC50 in experiment [1] is over 4.2. Moreover, the result in the experiment on Aorta [4] was inactive.
As to `Cc1cc2c3c(cc(C)n2-c2ccccc2)cc(=O)cc3o1`, the IC50 in the experiment on MCF7 was over 100 µM; in the experiment with Plasmodium falciparum, 0.09 µM. The Ratio IC50 in experiment [1] was over 1110. In addition, the result in the experiment with Aorta [4] was inactive.

For the origin of these results see ChEMBL document CHEMBL1153093, “Synthesis and structure-activity relationships of cassiarin A as potential antimalarials with vasorelaxant activity” (Bioorg Med Chem, 2009).
